Assay results: ChEMBL document CHEMBL1122519, “Bispyridinamines: a new class of topical antimicrobial agents as inhibitors of dental plaque” (1984)

Tests used:
Actinomyces viscosus = assay: Compound is evaluated for minimal bactericidal concentration against plaque formation for Actinomyces viscosus; format: functional, organism-based
In short: (§1)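 Preformed in vitro plaques of S. mutans NCTC 10449 or A. viscosus M-100 were grown on ceramic hydroxylapatite under anaerobic conditions at 37 °C in sucrose-supplemented medium. Plaques were immersed for 30 min at 37 °C in compound at 0.3–20 mM, rinsed, and moved to broth containing bromocresol purple. Kill was judged by no acid production, no turbidity increase and no growth on plating at 48 h. Plaques were run in quadruplicate.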

Streptococcus mutans [1] = assay: Minimum plaque inhibitory concentration using a standard test organism, Streptococcus mutans OMZ-61; format: functional, organism-based
In short: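 Ceramic hydroxylapatite plates were soaked twice for 1 min each in compound at […] (aqueous), air-dried and rinsed, then hung in sucrose beef-extract medium (pH 7.0) inoculated with late-log S. mutans OMZ-61. Incubation was anaerobic at 37 °C for 24 h, and treatment plus reinoculation were repeated for a second 24 h. Plaque was stained with 1% FD&C Red No. 3 and scored visually. The value is the lowest concentration giving no plaque while medium growth matched control.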

[2] = Compound is evaluated for stain index; format: functional
In short: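 Ratio of the minimum concentration staining a plaque-free ceramic hydroxylapatite plate to the minimum plaque-inhibiting concentration, both run under the same conditions. Plates got two 1-min soaks (0.1–0.001%), each followed by air-drying, then a water rinse. They were then held 24 h anaerobically at 37 °C in sucrose beef-extract medium, with or without S. mutans OMZ-61, repeated once. Staining was 1-min 1% FD&C Red No. 3, scored visually.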

Streptococcus mutans [3] = assay: Compound is evaluated for minimal bactericidal concentration against plaque formation for Streptococcus mutans; format: functional, organism-based; in short: as §1
Pseudomonas aeruginosa = assay: Minimum antimicrobial inhibitory concentration against Pseudomonas aeruginosa MGH-2; format: functional
In short: (§2)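 Serial twofold tube dilution in tryptose phosphate broth. Each compound was prepared as a 1000 μg/mL aqueous stock and diluted in double-strength broth, then 2×10^5 cells were added. Tubes were incubated aerobically at 37 °C for 24 h. The MIC was taken as the lowest concentration with no visible growth.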

Staphylococcus aureus = assay: Minimum antimicrobial inhibitory concentration against Staphylococcus aureus; format: functional; in short: as §2
Escherichia coli [4] = assay: Minimum inhibitory concentration against Escherichia coli (Vogel); format: functional; in short: as §2
Escherichia coli [5] = assay: Antimicrobial minimum inhibitory concentration against Escherichia coli 100/B22; format: functional; in short: as §2
Proteus mirabilis = assay: Minimum antimicrobial inhibitory concentration against Proteus mirabilis MGH-1; format: functional; in short: as §2
Klebsiella pneumoniae = assay: Minimum inhibitory concentration against Klebsiella pneumonia 39645; format: functional; in short: as §2
Escherichia coli [6] = assay: Antimicrobial minimum inhibitory concentration against Escherichia coli AB1932-1; format: functional; in short: as §2

Br.Br.CCCCCCCCCN=c1ccn(CCCCCCCCCn2ccc(=NCCCCCCCCC)cc2)cc1
Concentration (Actinomyces viscosus): 1.37 mM
Concentration (Streptococcus mutans [1]): 0.004%
Stain index [2]: 1
Concentration (Streptococcus mutans [3]): 1.37 mM
MIC (Pseudomonas aeruginosa): 3.9 µg/mL
MIC (Staphylococcus aureus): 2 µg/mL
MIC (Escherichia coli [4]): 2 µg/mL
MIC (Escherichia coli [5]): 2 µg/mL
MIC (Proteus mirabilis): 3.9 µg/mL
MIC (Klebsiella pneumoniae): 3.9 µg/mL
MIC (Escherichia coli [6]): 3.9 µg/mL

CCCCCCCN=c1ccn(CCCCCCCCCCCCn2ccc(=NCCCCCCC)cc2)cc1.Cl.Cl
Concentration (Actinomyces viscosus): 2.81 mM
Concentration (Streptococcus mutans [1]): 0.003%
Stain index [2]: 10
Concentration (Streptococcus mutans [3]): 2.81 mM
MIC (Pseudomonas aeruginosa): 3.9 µg/mL
MIC (Staphylococcus aureus): 0.2 µg/mL
MIC (Escherichia coli [4]): 0.5 µg/mL
MIC (Escherichia coli [5]): 0.5 µg/mL
MIC (Proteus mirabilis): 2 µg/mL
MIC (Klebsiella pneumoniae): 2 µg/mL
MIC (Escherichia coli [6]): 1 µg/mL

Br.Br.CCCCCCCCCN=c1ccn(CCCCCCCCCCCCn2ccc(=NCCCCCCCCC)cc2)cc1
Concentration (Actinomyces viscosus): 2.6 mM
Concentration (Streptococcus mutans [1]): 0.01%
Stain index [2]: 1
Concentration (Streptococcus mutans [3]): 1.3 mM
MIC (Pseudomonas aeruginosa): 3.9 µg/mL
MIC (Staphylococcus aureus): 2 µg/mL
MIC (Escherichia coli [4]): 3.9 µg/mL
MIC (Escherichia coli [5]): 3.9 µg/mL
MIC (Proteus mirabilis): 3.9 µg/mL
MIC (Klebsiella pneumoniae): 3.9 µg/mL
MIC (Escherichia coli [6]): 7.8 µg/mL

Br.Br.CCCCCCCCCN=c1ccn(CCCCCCCn2ccc(=NCCCCCCCCC)cc2)cc1
Concentration (Actinomyces viscosus): 7.16 mM
Concentration (Streptococcus mutans [1]): 0.004%
Stain index [2]: 1
Concentration (Streptococcus mutans [3]): 2.86 mM
MIC (Pseudomonas aeruginosa): 15.6 µg/mL
MIC (Staphylococcus aureus): 0.5 µg/mL
MIC (Escherichia coli [4]): 1 µg/mL
MIC (Escherichia coli [5]): 2 µg/mL
MIC (Proteus mirabilis): 3.9 µg/mL
MIC (Klebsiella pneumoniae): 2 µg/mL
MIC (Escherichia coli [6]): 2 µg/mL

Br.Br.CCCCCCCCN=c1ccn(CCCCCCCCCCCCn2ccc(=NCCCCCCCC)cc2)cc1
Concentration (Actinomyces viscosus): 1.35 mM
Concentration (Streptococcus mutans [1]): 0.005%
Stain index [2]: 10
Concentration (Streptococcus mutans [3]): 2.7 mM
MIC (Pseudomonas aeruginosa): 2 µg/mL
MIC (Staphylococcus aureus): 0.5 µg/mL
MIC (Escherichia coli [4]): 2 µg/mL
MIC (Escherichia coli [5]): 2 µg/mL
MIC (Proteus mirabilis): 2 µg/mL
MIC (Klebsiella pneumoniae): 1 µg/mL
MIC (Escherichia coli [6]): 2 µg/mL

Br.Br.c1cn(CCCCCCn2ccc(=NC3CCCCC3)cc2)ccc1=NC1CCCCC1
Concentration (Streptococcus mutans [1]): > 1%
MIC (Pseudomonas aeruginosa): > 125 µg/mL
MIC (Staphylococcus aureus): 15.6 µg/mL
MIC (Escherichia coli [4]): > 125 µg/mL
MIC (Escherichia coli [5]): > 125 µg/mL
MIC (Proteus mirabilis): > 125 µg/mL
MIC (Klebsiella pneumoniae): > 125 µg/mL
MIC (Escherichia coli [6]): 125 µg/mL

Br.Br.CCCCCCN=c1ccn(CCCCCCn2ccc(=NCCCCCC)cc2)cc1
Concentration (Streptococcus mutans [1]): 1%
MIC (Pseudomonas aeruginosa): > 125 µg/mL
MIC (Staphylococcus aureus): 0.5 µg/mL
MIC (Escherichia coli [4]): 31.3 µg/mL
MIC (Escherichia coli [5]): 7.8 µg/mL
MIC (Proteus mirabilis): > 250 µg/mL
MIC (Klebsiella pneumoniae): 125 µg/mL
MIC (Escherichia coli [6]): 7.8 µg/mL

Br.Br.CCCCCCCN=c1ccn(CCCCCn2ccc(=NCCCCCCC)cc2)cc1
Concentration (Streptococcus mutans [1]): > 1%
MIC (Pseudomonas aeruginosa): 125 µg/mL
MIC (Staphylococcus aureus): 0.5 µg/mL
MIC (Escherichia coli [4]): 31.3 µg/mL
MIC (Escherichia coli [5]): 7.8 µg/mL
MIC (Proteus mirabilis): > 125 µg/mL
MIC (Klebsiella pneumoniae): 31.3 µg/mL
MIC (Escherichia coli [6]): 3.9 µg/mL

Br.Br.CCCCC(CC)CN=c1ccn(CCCCCCCn2ccc(=NCC(CC)CCCC)cc2)cc1 (centres undefined)
Concentration (Streptococcus mutans [1]): > 1%
MIC (Pseudomonas aeruginosa): 125 µg/mL
MIC (Staphylococcus aureus): 0.5 µg/mL
MIC (Escherichia coli [4]): 3.9 µg/mL
MIC (Escherichia coli [5]): 3.9 µg/mL
MIC (Proteus mirabilis): > 125 µg/mL
MIC (Klebsiella pneumoniae): 7.8 µg/mL
MIC (Escherichia coli [6]): 3.9 µg/mL

Br.Br.CCCCCCCCCCCCN=c1ccn(CCCCCCCCCCCCn2ccc(=NCCCCCCCCCCCC)cc2)cc1
Concentration (Streptococcus mutans [1]): 0.1%
MIC (Pseudomonas aeruginosa): > 62.5 µg/mL
MIC (Staphylococcus aureus): 31.3 µg/mL
MIC (Escherichia coli [4]): > 62.5 µg/mL
MIC (Escherichia coli [5]): > 62.5 µg/mL
MIC (Proteus mirabilis): > 62.5 µg/mL
MIC (Klebsiella pneumoniae): > 62.5 µg/mL
MIC (Escherichia coli [6]): > 62.5 µg/mL

Br.Br.CCCCCCCCCCN=c1ccn(CCCCCCCCn2ccc(=NCCCCCCCCCC)cc2)cc1
Concentration (Streptococcus mutans [1]): 0.01%
MIC (Pseudomonas aeruginosa): 7.8 µg/mL
MIC (Staphylococcus aureus): 1 µg/mL
MIC (Escherichia coli [4]): 2 µg/mL
MIC (Escherichia coli [5]): 3.9 µg/mL
MIC (Proteus mirabilis): 7.8 µg/mL
MIC (Klebsiella pneumoniae): 3.9 µg/mL
MIC (Escherichia coli [6]): 7.8 µg/mL

Br.Br.Fc1ccc(N=c2ccn(CCCCCCCCn3ccc(=Nc4ccc(F)cc4)cc3)cc2)cc1
Concentration (Streptococcus mutans [1]): > 1%
MIC (Pseudomonas aeruginosa): > 62.5 µg/mL
MIC (Staphylococcus aureus): 2 µg/mL
MIC (Escherichia coli [4]): 15.6 µg/mL
MIC (Escherichia coli [5]): 15.6 µg/mL
MIC (Proteus mirabilis): > 125 µg/mL
MIC (Klebsiella pneumoniae): > 62.5 µg/mL
MIC (Escherichia coli [6]): 7.8 µg/mL

Br.Br.CCCCC(CC)CN=c1ccn(CCCCCCCCCn2ccc(=NCC(CC)CCCC)cc2)cc1 (centres undefined)
Concentration (Streptococcus mutans [1]): 0.004%
MIC (Pseudomonas aeruginosa): 125 µg/mL
MIC (Staphylococcus aureus): 0.3 µg/mL
MIC (Escherichia coli [4]): 1 µg/mL
MIC (Escherichia coli [5]): 1 µg/mL
MIC (Proteus mirabilis): 125 µg/mL
MIC (Klebsiella pneumoniae): 7.8 µg/mL
MIC (Escherichia coli [6]): 1 µg/mL
